Measured values: ChEMBL document CHEMBL4270628, “Design, synthesis, and evaluation of cystargolide-based β-lactones as potent proteasome inhibitors” (Eur J Med Chem, 2018)
The source made the active and inactive calls. The rule behind the calls is not given here.

Legend:
[1] = target: T1, Proteasome subunit beta type-2 (Saccharomyces cerevisiae (strain ATCC 204508 / S288c) (Baker's yeast), UniProt P25043); assay: Inhibition of yeast 20S proteasome beta2 subunit using SUC-RLR-AMC as substrate pretreated for 30 mins followed by substrate addition and measured after 60 mins by fluorescence assay
T1 sequence (P25043 whole entry): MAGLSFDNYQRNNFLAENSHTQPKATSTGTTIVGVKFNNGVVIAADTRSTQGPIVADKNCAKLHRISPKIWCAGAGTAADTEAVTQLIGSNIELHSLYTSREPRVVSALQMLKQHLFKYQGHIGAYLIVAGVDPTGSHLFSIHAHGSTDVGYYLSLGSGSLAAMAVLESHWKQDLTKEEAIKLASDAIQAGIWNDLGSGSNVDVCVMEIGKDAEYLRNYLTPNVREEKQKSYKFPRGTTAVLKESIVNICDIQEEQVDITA
Outline: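 Fluorogenic substrate was then added (100 μM Suc-RLR-AMC solution for β2) and incubated 60 min at 37 °C; cleavage read at ex 360/em 480 nm. IC50 from nonlinear regression on normalized data, ±SD.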

[2] = target: T2, Proteasome subunit beta type-8 (Homo sapiens, UniProt P28062); assay: Inhibition of human immunoproteasome beta5 subunit using Suc-LLVY-AMC as substrate pretreated for 30 mins followed by substrate addition and measured after 60 mins by fluorescence assay
T2 sequence (P28062 whole entry): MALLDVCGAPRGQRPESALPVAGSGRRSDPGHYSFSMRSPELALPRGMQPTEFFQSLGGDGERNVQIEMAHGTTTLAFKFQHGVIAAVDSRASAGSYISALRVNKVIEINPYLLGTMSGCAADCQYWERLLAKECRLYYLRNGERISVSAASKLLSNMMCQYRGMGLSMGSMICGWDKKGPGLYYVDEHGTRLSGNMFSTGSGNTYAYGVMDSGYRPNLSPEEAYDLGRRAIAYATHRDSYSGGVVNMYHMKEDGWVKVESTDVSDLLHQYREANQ

[3] = system: MCF7; assay: Cytotoxicity against human MCF7 cells after 48 hrs by MTT assay; type: functional, cell-based; conditions: MCF7, 48 h
Outline: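 MCF7 cells plated at 4*10⁴ cells/mL and left overnight to adhere, then exposed to a concentration series for 48 h, with DMSO vehicle, untreated cells, and 100 μM phenylarsine oxide as controls. MTT (5 mg/mL stock in PBS) was added for 2 h at 37 °C. Formazan was dissolved in DMSO and OD read at 490 nm. The best three of quadruplicate wells were used; IC50 from nonlinear regression on normalized data, ±SD.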

[4] = target: T3, Proteasome Macropain subunit MB1 (Homo sapiens, UniProt P28074); assay: Inhibition of 20S proteasome beta5 subunit in human Jurkat cell lysate using Suc-LLVY-AMC as substrate pretreated for 30 mins followed by substrate addition and measured after 60 mins by fluorescence assay
T3 sequence (P28074 whole entry): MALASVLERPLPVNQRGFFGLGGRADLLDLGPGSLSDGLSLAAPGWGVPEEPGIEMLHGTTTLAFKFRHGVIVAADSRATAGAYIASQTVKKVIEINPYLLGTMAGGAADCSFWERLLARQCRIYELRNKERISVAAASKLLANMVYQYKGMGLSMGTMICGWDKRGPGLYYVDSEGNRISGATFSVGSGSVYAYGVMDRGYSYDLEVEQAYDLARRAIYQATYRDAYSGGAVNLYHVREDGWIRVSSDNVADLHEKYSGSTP
Outline: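 Lysate was preincubated with compound 30 min at 37 °C. 100 μM substrate solution was added: Suc-LLVY-AMC for β5, Suc-RLR-AMC for β2. IC50 by nonlinear regression, ±SD.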

[5] = target: T4, Proteasome Macropain subunit MB1 (Homo sapiens) (UniProt P28074); assay: Binding affinity to 20S proteasome beta5 subunit in human Jurkat cell lysate assessed as decrease in protein hydrolysis at 100 uM pretreated for 30 mins followed by Suc-LLVY-AMC addition and measured after 1 hr by fluorescence assay
T4 sequence (whole entry): T3 sequence (P28074 whole entry)
Outline: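 Compound diluted in lysis buffer, preincubated 30 min at 37 °C. Suc-LLVY-AMC added as 100 μM solution, 60 min at 37 °C. AMC fluorescence read at ex 360/em 480 nm. Best three of quadruplicates used; IC50 by nonlinear regression, ± SD.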

[6] = target: T5, Proteasome subunit beta type-1 (Saccharomyces cerevisiae (strain ATCC 204508 / S288c) (Baker's yeast), UniProt P38624); assay: Inhibition of yeast 20S proteasome beta1 subunit using fluorescent substrate pretreated for 30 mins followed by substrate addition and measured after 60 mins by fluorescence assay
T5 sequence (P38624 whole entry): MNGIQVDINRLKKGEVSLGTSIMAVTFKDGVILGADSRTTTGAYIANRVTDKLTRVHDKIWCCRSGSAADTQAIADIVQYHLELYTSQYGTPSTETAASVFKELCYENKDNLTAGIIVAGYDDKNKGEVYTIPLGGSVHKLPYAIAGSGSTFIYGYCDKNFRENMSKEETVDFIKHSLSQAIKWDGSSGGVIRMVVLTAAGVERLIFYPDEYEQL

[7] = Half life in human AB serum by RP-HPLC analysis; type: ADME, cell-free
[8] = n-Octanol/Tris-HCl buffer partition coefficient, log P of the compound at 0.5 mg after 2 mins by RP-HPLC method; type: physicochemical
[9] = system: MDA-MB-231; assay: Cytotoxicity against human MDA-MB-231 cells after 48 hrs by MTT assay; type: functional, cell-based; conditions: MDA-MB-231, 48 h
Outline: (§1)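 MTT viability after 48 h exposure to a concentration series; MDA-MB-231 seeded at 4*10⁴ cells/mL and adhered overnight, RPMI 8226 at 4*10⁵ cells/mL and dosed immediately. MTT (5 mg/mL in PBS) added, 2 h at 37 °C; formazan dissolved in DMSO (MDA-MB-231) or DMF/SDS pH<4 (RPMI 8226); OD 490 nm.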

[10] = Half life in 0.1 M TEAA buffer by RP-HPLC analysis; type: physicochemical
[11] = target: T4, Proteasome Macropain subunit MB1 (Homo sapiens); assay: Inhibition of 20S proteasome beta5 subunit in human MCF7 cells using Suc-LLVY-AMC as substrate pretreated for 1 hr followed by compound washout and cell lysis prior to substrate addition measured after 1 hr by fluorescence assay; type: cell-based
Outline: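 Adherent MCF7 (500,000 cells/mL, overnight, ~100% confluent) dosed 1 h at 37 °C, 5% CO₂; washed twice with PBS, lysed in HEPES/Triton buffer on ice 1 h; 15 min at 37 °C, then 100 μM Suc-LLVY-AMC 1 h at 37 °C; ex 360/em 480 nm. IC50 from best three of four biological replicates per concentration.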

[12] = system: RPMI-8226; assay: Cytotoxicity against human RPMI8226 cells after 48 hrs by MTT assay; type: functional, cell-based; conditions: RPMI-8226, 48 h; outline: as §1
[13] = Inhibition of yeast 20S proteasome beta5 subunit using Suc-LLVY-AMC as substrate pretreated for 30 mins followed by substrate addition and measured after 60 mins by fluorescence assay; design: species or system Saccharomyces cerevisiae
Outline: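 Purified yeast 20S proteasome at 8 μg/mL preincubated with compound 30 min at 37 °C; then 100 μM Suc-LLVY-AMC for 60 min at 37 °C; cleaved-AMC fluorescence ex 360/em 480 nm. IC50 by nonlinear regression on normalized data, confirmed in at least technical triplicate, reported ± SD.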

[14] = system: Jurkat; assay: Induction of apoptosis in human Jurkat cells after 24 hrs by Annexin-V-FITC/propidium iodide staining based flow cytometry; type: functional, cell-based
[15] = target: T4, Proteasome Macropain subunit MB1 (Homo sapiens); assay: Inhibition of 20S proteasome beta5 subunit in human MCF7 cells assessed as accumulation of ubiuitinated protein at 1 to 10 uM after 9.5 hrs by Western blot analysis; type: cell-based
[16] = system: Jurkat; assay: Cell cycle arrest in human Jurkat cells assessed as accumulation at G2/M phase at 0.1 to 1 uM after 10 hrs by Vybrant DyeCycle Orange staining based flow cytometry; type: functional

Compound	IC50 [1] [nM]	IC50 [2] [nM]	IC50 [3] [nM]	IC50 [4] [nM]	Activity [5]	IC50 [6] [nM]	t1/2 [7] [min]	logP [8]	IC50 [9] [nM]	t1/2 [10] [min]	inhibition [11]	IC50 [12] [nM]	IC50 [13] [nM]	Activity [14]	inhibition [15]	Activity [16]
CC(C)[C@H](NC(=O)[C@@H](NC(=O)[C@@H]1OC(=O)[C@H]1C(C)C)C(C)C)C(=O)O	61600	681	84700	900	Active	10100	–	–	–	–	–	–	–	–	–	–
CC[C@H](C)[C@@H]1C(=O)O[C@H]1C(=O)N[C@H](C(=O)N[C@@H](COCc1ccccc1)C(=O)OCc1ccccc1)C(C)C	> 50000	9.1	416	–	–	17800	16.1	1.52	74	4.32	Active	41	24.5	–	–	–
CC[C@H](C)[C@@H]1C(=O)O[C@H]1C(=O)N[C@H](C(=O)N[C@H](C(=O)OCc1ccccc1)C(C)C)C(C)C	[…]	–	1850	–	–	–	–	–	287	–	Active	191	–	Active	Active	Active
CC(C)[C@H](NC(=O)[C@@H]1OC(=O)[C@H]1C(C)C)C(=O)N[C@H](C(=O)OCc1ccccc1)C(C)C	–	44.7	7000	–	–	–	–	–	–	–	Active	–	37.2	Active	Active	Active
